Measured values published in ChEMBL document CHEMBL3351394 (J Med Chem, 2014).
Converted amounts (≈) assume the structure as drawn.

Legend:
[1] = molecular target: T1, G-protein coupled bile acid receptor 1 (Homo sapiens, UniProt Q8TDU6); assay: Activity at TGR5 in human NCI-H716 cells assessed as effect on intracellular cAMP accumulation incubated for 60 mins by HTR-FRET assay; assay type: functional, cell-based
T1 sequence (Q8TDU6 whole entry): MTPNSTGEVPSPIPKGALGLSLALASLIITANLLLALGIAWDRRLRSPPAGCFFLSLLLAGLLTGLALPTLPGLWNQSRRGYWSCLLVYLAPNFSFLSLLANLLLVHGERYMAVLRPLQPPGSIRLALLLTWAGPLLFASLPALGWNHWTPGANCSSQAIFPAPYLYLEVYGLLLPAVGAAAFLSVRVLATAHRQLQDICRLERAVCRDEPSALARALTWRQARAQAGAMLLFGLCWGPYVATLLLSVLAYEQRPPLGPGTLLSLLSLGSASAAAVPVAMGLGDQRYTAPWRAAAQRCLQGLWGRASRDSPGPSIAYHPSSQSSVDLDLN
How it was run: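 NCI-H716 cells on Matrigel-coated plates were stimulated 24 h after plating with increasing compound concentrations for 60 min at 37 °C in OptiMEM containing 1 mM IBMX. Intracellular cAMP was read by HTRF (Lance kit).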

[2] = molecular target: T2, Peroxisome proliferator-activated receptor gamma (Homo sapiens, UniProt P37231); assay: (§1) Activity at GAL4-tagged PPARgamma (unknown origin) expressed in COS7 cells assessed as receptor transactivation by luciferase reporter gene assay; assay type: cell-based, COS-7
T2 sequence (P37231 whole entry): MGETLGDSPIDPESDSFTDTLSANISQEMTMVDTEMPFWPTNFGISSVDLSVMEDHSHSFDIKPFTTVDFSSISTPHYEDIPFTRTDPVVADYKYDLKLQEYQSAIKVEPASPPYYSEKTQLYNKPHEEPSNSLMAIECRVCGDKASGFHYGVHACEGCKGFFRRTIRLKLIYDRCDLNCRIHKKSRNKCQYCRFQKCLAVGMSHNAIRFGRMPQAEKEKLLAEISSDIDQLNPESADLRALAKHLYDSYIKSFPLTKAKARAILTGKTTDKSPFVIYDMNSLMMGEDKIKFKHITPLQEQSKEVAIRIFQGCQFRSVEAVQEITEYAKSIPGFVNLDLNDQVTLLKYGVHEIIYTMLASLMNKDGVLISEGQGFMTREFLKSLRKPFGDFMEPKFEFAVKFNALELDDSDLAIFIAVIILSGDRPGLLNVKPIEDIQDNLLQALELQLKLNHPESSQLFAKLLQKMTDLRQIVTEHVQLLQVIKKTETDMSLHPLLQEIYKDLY
How it was run: (§2)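 Each PPAR subtype was tested as a Gal4 fusion carrying the human hinge region and LBD (cDNA from human monocytes) in transiently transfected COS-7 cells (Lipofectamine LTX), with a pFR-Luc reporter and pRL-SV40 for normalization. Compound in 0.1% DMSO was added 5 h post-transfection and incubated overnight. Firefly/renilla RLU was scaled to 1 μM GW7647 (α), L165,041 (δ) or pioglitazone (γ).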

[3] = molecular target: T3, Peroxisome proliferator-activated receptor gamma (Homo sapiens) (UniProt P37231); assay: as §1; assay type: cell-based; details: COS-7; how it was run: as §2
T3 sequence (whole entry): T2 sequence (P37231 whole entry)

[4] = molecular target: T4, Bile acid receptor (Homo sapiens) (UniProt Q96RI1); assay: Agonist activity at FXR in human HepG2 cells assessed as induction of IBABP mrNA expression at 0.3 uM by quantitative PCR method; assay type: cell-based
T4 sequence (whole entry): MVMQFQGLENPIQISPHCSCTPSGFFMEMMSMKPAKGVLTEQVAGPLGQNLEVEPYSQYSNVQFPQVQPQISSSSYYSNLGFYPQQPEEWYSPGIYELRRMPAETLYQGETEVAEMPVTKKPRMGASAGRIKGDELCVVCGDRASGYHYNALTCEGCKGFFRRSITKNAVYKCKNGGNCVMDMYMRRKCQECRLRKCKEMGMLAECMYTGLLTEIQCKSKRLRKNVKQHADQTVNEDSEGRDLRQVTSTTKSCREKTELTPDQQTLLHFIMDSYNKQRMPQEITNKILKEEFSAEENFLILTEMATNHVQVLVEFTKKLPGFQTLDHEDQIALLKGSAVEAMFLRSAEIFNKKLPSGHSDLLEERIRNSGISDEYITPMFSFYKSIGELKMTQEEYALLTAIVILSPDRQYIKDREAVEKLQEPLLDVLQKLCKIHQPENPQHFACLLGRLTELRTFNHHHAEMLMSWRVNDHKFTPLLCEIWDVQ

[5] = Aqueous solubility of the compound; assay type: physicochemical; details: water (aqueous)
[6] = molecular target: T4, Bile acid receptor (Homo sapiens); assay: Agonist activity at FXR in human HepG2 cells assessed as induction of CYP7A1 mrNA expression at 10 uM by quantitative PCR method; assay type: cell-based
How it was run: (§3)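 HepG2 cells were seeded at 2 × 10⁶ per well. After 24 h they were switched to MEM with 1% charcoal-stripped FCS, and 24 h later dosed with compound (0.1, 0.3, 1, 3, 10 μM; 0.1% DMSO final) for 24 h. Total RNA was reverse transcribed and analysed by qPCR, GAPDH-normalized, ΔΔCt method. Samples were run in duplicate in ≥4 independent experiments.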

[7] = molecular target: T4, Bile acid receptor (Homo sapiens); assay: Agonist activity at FXR in human HepG2 cells assessed as induction of BSEP mrNA expression at 3 uM by quantitative PCR method; assay type: cell-based; how it was run: as §3
Bile acid receptor = molecular target: T5, Bile acid receptor (Homo sapiens, UniProt Q96RI1); assay: Agonist activity at human FXR expressed in human HeLa cells assessed as receptor activation by BSEP promoter-driven firefly luciferase reporter gene assay; assay type: cell-based; details: read-out: EC50
T5 sequence (Q96RI1 whole entry): T4 sequence (whole entry)

[8] = molecular target: T4, Bile acid receptor (Homo sapiens); assay: Agonist activity at FXR in human HepG2 cells assessed as induction of OSTalpha mrNA expression at 1 uM by quantitative PCR method; assay type: cell-based; how it was run: as §3
Homo sapiens = organism: Homo sapiens; assay: Selectivity index, ratio of EC50 for GAL4-tagged PPARalpha (unknown origin) to EC50 for human FXR
[9] = molecular target: T4, Bile acid receptor (Homo sapiens); assay: Agonist activity at FXR in human HepG2 cells assessed as induction of SHP mrNA expression at 0.3 uM by quantitative PCR method; assay type: cell-based; how it was run: as §3
[10] = molecular target: T4, Bile acid receptor (Homo sapiens); assay: Agonist activity at FXR in human HepG2 cells assessed as induction of IBABP mrNA expression at 3 uM by quantitative PCR method; assay type: cell-based

- EC50 [1]: 30 µM
- EC50 [2]: 2.99 µM
- Emax [3]: 81%
- Activity [4]: 145%
- solubility [5]: 2.6 µg/mL (≈ 5.82 µM)
- Activity [6]: 57%
- Activity [8]: 140%
- Ratio EC50 (Homo sapiens): > 1000
- Activity [9]: 247%
- Activity [10]: 168%
Structure (SMILES): COc1ccc(C(=O)Nc2cccc(C(=O)O)c2)c(NC(=O)c2ccc(C(C)(C)C)cc2)c1
- Activity [7]: 326%
- EC50 (Bile acid receptor): 0.008 µM
